From ChEMBL document CHEMBL1275429, “Pharmacodynamic characterization of ceftobiprole in experimental pneumonia caused by phenotypically diverse Staphylococcus aureus strains” (Antimicrob Agents Chemother, 2008)
In brackets after ≈: the same amount, converted by molar mass.

Tests used:
Mus musculus = assay: Volume of distribution in neutropenic BALB/cAnNCr mouse infected with Staphylococcus aureus at 1 mg/kg, sc administered as single dose after 6 hrs of infection; format: ADME, organism-based; design: dose 1 mg/kg, route subcutaneous; conditions: in vivo
Procedure, shortened: (§1)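 Neutropenic female mice (cyclophosphamide i.p. 250 mg/kg day −4, 100 mg/kg day −1) with HA-MRSA 56 pneumonia (oral inoculum, 10^7 CFU/ml in 3% mucin). Single s.c. dose in sterile water. Plasma by intracardiac puncture at 0.25–4 h, six mice per time point, stabilized with citric acid. Assayed by validated HPLC (LOQ 0.01 µg/ml). Parameters from one-compartment analysis.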

[1] = fCmax/MIC in neutropenic BALB/cAnNCr mouse plasma infected with Staphylococcus aureus at 1 to 25 mg/kg, sc administered 1 to 5 times/day after 24 hrs by HPLC; format: functional; conditions: route subcutaneous
Procedure, shortened: (§2)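 Exposure indices used free plasma drug, correcting with 19% mouse protein binding supplied by the sponsor. The regimens were s.c. 1–25 mg/kg given 1–5 times daily for 24 h to neutropenic mice with S. aureus pneumonia. MICs were determined in triplicate by CLSI broth microdilution. PK came from the single-dose HPLC study.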

[2] = Elimination clearance in neutropenic BALB/cAnNCr mouse infected with Staphylococcus aureus at 2.5 mg/kg, sc administered as single dose after 6 hrs of infection; format: ADME, organism-based; design: dose 2.5 mg/kg, route subcutaneous; conditions: in vivo
Procedure, shortened: (§3)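 Female BALB/cAnNCr mice (7-9 weeks, 15-22 g) made neutropenic with cyclophosphamide, 250 mg/kg i.p. on day -4 and 100 mg/kg i.p. on day -1. Infected by oral aspiration of HA-MRSA 56 (10^7 CFU/ml in 3% mucin/saline). Single s.c. dose in sterile water given 6 h post-challenge. Plasma (EDTA, citric acid-stabilized) taken at 0.25-4 h, six mice per time point. Assayed by validated HPLC (LOQ 0.01 µg/ml); one-compartment analysis.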

[3] = Elimination half life in neutropenic BALB/cAnNCr mouse infected with Staphylococcus aureus at 10 mg/kg, sc administered as single dose after 6 hrs of infection; format: ADME, organism-based; design: dose 10 mg/kg, route subcutaneous; conditions: in vivo; procedure, shortened: as §1
[4] = fT>MIC required for stasis inhibition of community acquired methicillin-resistant Staphylococcus aureus 146 infection in neutropenic BALB/cAnNCr mouse; format: functional
Procedure, shortened: (§4)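 Same neutropenic murine pneumonia model, with 24-h lung log10 CFU change (5 mice per group; 1–25 mg/kg s.c., 1–5 times daily). […] ED50, ED80 and stasis exposures were taken from a sigmoid Emax fit for each isolate.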

[5] = fT>MIC required for 50% inhibition of Staphylococcus aureus infection in neutropenic BALB/cAnNCr mouse; format: functional
[6] = fT>MIC required for 80% inhibition of methicillin-susceptible Staphylococcus aureus 25923 infection in neutropenic BALB/cAnNCr mouse; format: functional
[7] = fT>MIC required for 80% inhibition of hospital acquired methicillin-resistant Staphylococcus aureus 152 infection in neutropenic BALB/cAnNCr mouse; format: functional; procedure, shortened: as §4
[8] = fT>MIC required for 80% inhibition of community acquired methicillin-resistant Staphylococcus aureus 147 infection in neutropenic BALB/cAnNCr mouse; format: functional; procedure, shortened: as §4
[9] = fT>MIC required for 50% inhibition of hospital acquired methicillin-resistant Staphylococcus aureus 56 infection in neutropenic BALB/cAnNCr mouse; format: functional; procedure, shortened: as §4
[10] = AUC (0 to infinity) in neutropenic BALB/cAnNCr mouse infected with Staphylococcus aureus at 1 mg/kg, sc administered as single dose after 6 hrs of infection; format: ADME, organism-based; design: time infinity, dose 1 mg/kg, route subcutaneous; conditions: plasma; procedure, shortened: as §1
Staphylococcus aureus [11] = assay: Antimicrobial activity against methicillin-susceptible Staphylococcus aureus ATCC 29213 by broth microdilution method; format: functional
Procedure, shortened: (§5)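 Broth microdilution run in triplicate following CLSI guidelines. Isolates were stored at –80°C in double-strength skim milk and subcultured twice on Trypticase soy agar with 5% sheep blood before testing.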

[12] = fCmax/MIC required for 80% inhibition of Staphylococcus aureus infection in neutropenic BALB/cAnNCr mouse; format: functional
[13] = fT>MIC required for 80% inhibition of Staphylococcus aureus infection in neutropenic BALB/cAnNCr mouse; format: functional
Staphylococcus aureus [14] = assay: Antimicrobial activity against community acquired methicillin-resistant Staphylococcus aureus 146 by broth microdilution method; format: functional; procedure, shortened: as §5
[15] = fT>MIC in neutropenic BALB/cAnNCr mouse plasma infected with Staphylococcus aureus at 1 to 25 mg/kg, sc administered 1 to 5 times/day after 24 hrs HPLC; format: functional; conditions: route subcutaneous; procedure, shortened: as §2
[16] = fT>MIC required for stasis inhibition of community acquired methicillin-resistant Staphylococcus aureus 147 infection in neutropenic BALB/cAnNCr mouse; format: functional; procedure, shortened: as §4
[17] = fT>MIC required for stasis inhibition of Staphylococcus aureus infection in neutropenic BALB/cAnNCr mouse; format: functional
[18] = fT>MIC required for 50% inhibition of methicillin-susceptible Staphylococcus aureus 25923 infection in neutropenic BALB/cAnNCr mouse; format: functional
[19] = Cmax in neutropenic BALB/cAnNCr mouse infected with Staphylococcus aureus at 10 mg/kg, sc administered as single dose after 6 hrs of infection; format: ADME, organism-based; design: dose 10 mg/kg, route subcutaneous; conditions: in vivo; procedure, shortened: as §1
[20] = Elimination half life in neutropenic BALB/cAnNCr mouse infected with Staphylococcus aureus at 2.5 mg/kg, sc administered as single dose after 6 hrs of infection; format: ADME, organism-based; design: dose 2.5 mg/kg, route subcutaneous; conditions: in vivo; procedure, shortened: as §3
[21] = fT>MIC required for 50% inhibition of methicillin-susceptible Staphylococcus aureus 29213 infection in neutropenic BALB/cAnNCr mouse; format: functional
[22] = Elimination clearance in neutropenic BALB/cAnNCr mouse infected with Staphylococcus aureus at 25 mg/kg, sc administered as single dose after 6 hrs of infection; format: ADME, organism-based; design: dose 25 mg/kg, route subcutaneous; conditions: in vivo; procedure, shortened: as §1
Staphylococcus aureus [23] = assay: Antimicrobial activity against hospital acquired methicillin-resistant Staphylococcus aureus 149 by broth microdilution method; format: functional; procedure, shortened: as §5
Staphylococcus aureus [24] = assay: Antimicrobial activity against Staphylococcus aureus infected in BALB/cAnNCr mouse assessed as decrease in bacterial density in lungs relative to control at 1 to 25 mg/kg, sc administered as 1 to 5 times/day after 24 hrs […]; format: functional; conditions: dose mg/kg 1-5; route subcutaneous
Procedure, shortened: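 Neutropenic mice given oral S. aureus inoculum (10^7 CFU/ml in 3% mucin). s.c. dosing of 1–25 mg/kg, once to five times daily, began 6 h post-infection and ran 24 h, five mice per group, with sham-treated controls. Lung homogenates were plated on blood and Columbia agar at 35°C up to 48 h. Log10 CFU/ml at 24 h was compared with untreated controls.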

Staphylococcus aureus [25] = assay: Antimicrobial activity against methicillin-susceptible Staphylococcus aureus 29213 infected in BALB/cAnNCr mouse assessed as decrease in bacterial density in lungs at 1 to 25 mg/kg, sc administered as 1 to 5 times/day after 24 hrs […] relative to control; format: functional; conditions: route subcutaneous
Procedure, shortened: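 Female BALB/cAnNCr mice (7–9 weeks) were made neutropenic with cyclophosphamide i.p. at 250 mg/kg on day −4 and 100 mg/kg on day −1. Under isoflurane, mice received an oral inoculum in 3% mucin/saline, with nostrils blocked until aspiration. Drug (1–25 mg/kg s.c., once to five times daily, water vehicle) or sham started 6 h post-inoculation. Lungs were harvested at 24 h, homogenized and plated on blood and Columbia agar at 35°C. Mean log10 CFU/ml was compared with the 0-h untreated baseline; 5 mice per group.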

Nc1nc(/C(=N/O)C(=O)N[C@@H]2C(=O)N3C(C(=O)O)=C(/C=C4\CCN([C@@H]5CCNC5)C4=O)CS[C@H]23)ns1 [CEFTOBIPROLE]
Vd (Mus musculus): 0.19 L/kg | fCmax/MIC [1]: 1 | CL/F [2]: 16.2 mL/min/kg | half-life [3]: 25.2 min | fT>MIC [4]: 5.6% | fT>MIC [5]: 12% | fT>MIC [6]: 10.2% | fT>MIC [7]: 15.9% | fT>MIC [8]: 21.6% | fT>MIC [9]: 13.7% | AUC(0-inf) [10]: 1840 ng·h/mL | MIC (Staphylococcus aureus [11]): 0.25 µg/mL (≈ 0.468 µM) | fCmax/MIC [12]: 2 | fT>MIC [13]: 17% | MIC (Staphylococcus aureus [14]): 2 µg/mL (≈ 3.74 µM) | fT>MIC [15]: 3% | fT>MIC [16]: 14.9% | fT>MIC [17]: 11% | fT>MIC [18]: 8.1% | Cmax [19]: 19800 ng/mL | half-life [20]: 27 min | fT>MIC [21]: 14.8% | CL/F [22]: 11.8 mL/min/kg | MIC (Staphylococcus aureus [23]): 1 µg/mL (≈ 1.87 µM) | log10cfu (Staphylococcus aureus [24]): 2.5 | log10cfu (Staphylococcus aureus [25]): 3.9
